Test results from ChEMBL document CHEMBL1127450, “Synthesis and antiviral activity evaluation of some aminoadamantane derivatives” (1994).
≈ marks a conversion by molar mass, not a printed value.

Legend:
Type in all cases: functional
HeLa [1] = test: tested for minimum inhibitory concentration required to reduce virus-induced cytopathicity by 50% on HeLa cell line infected with polio 1 virus; conditions: Homo sapiens
Procedure, shortened: (§1)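 HeLa (human epithelial), MDCK (Madin-Darby canine kidney) or Vero (African green monkey kidney) cells were infected with the stated virus. The value is the concentration that reduces virus-induced cytopathicity by 50%. Values are averages of at least two separate experiments.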

HEF [2] = test: Tested for minimum inhibitory concentration required to reduce virus-induced cytopathicity by 50% on HEF cell line infected with HSV-1 virus; conditions: Homo sapiens
Procedure, shortened: (§2)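 Human embryonic skin-muscle fibroblasts (HEF) were infected with the stated virus. The value is the concentration that reduces virus-induced cytopathicity by 50%. Values are averages of at least two separate experiments.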

Vero [3] = test: Tested for minimum inhibitory concentration required to reduce virus-induced cytopathicity by 50% on vero cell line infected with parainfluenza 3 virus; conditions: Chlorocebus sabaeus; procedure, shortened: as §1
MDCK [4] = test: tested for minimum inhibitory concentration required to cause a microscopically detectable alteration of normal cell morphology by 50% on MDCK cell line; conditions: Canis lupus familiaris
Procedure, shortened: (§3)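 HeLa (human epithelial), MDCK (Madin-Darby canine kidney) or Vero (African green monkey kidney) cells were scored by microscopy. The value is the minimum concentration that causes a detectable alteration of normal cell morphology. Values are averages of at least two separate experiments.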

HEF [5] = test: tested for minimum inhibitory concentration required to reduce virus-induced cytopathicity by 50% on HEF cell line infected with vesicular stomatitis virus; conditions: Homo sapiens; procedure, shortened: as §2
HEF [6] = test: Tested for minimum inhibitory concentration required to reduce virus-induced cytopathicity by 50% on HEF cell line infected with thymidine kinase-deficient herpes simplex virus type 1 (TK-HSV-1); conditions: Homo sapiens; procedure, shortened: as §2
HEF [7] = test: tested for minimum inhibitory concentration required to reduce […] by 50% on HEF cell line; conditions: Homo sapiens
Procedure, shortened: (§4)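 Human embryonic lung fibroblasts (HEF) were used for cell proliferation. The value is the concentration that reduces cell proliferation by 50%. Values are averages of at least two separate experiments.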

MDCK [8] = test: Tested for minimum inhibitory concentration required to reduce virus-induced cytopathicity by 50% on MDCK cell line infected with influenza A virus; conditions: Canis lupus familiaris; procedure, shortened: as §1
Vero [9] = test: tested for minimum inhibitory concentration required to reduce virus-induced cytopathicity by 50% on vero cell line infected with coxsackie B4 virus; conditions: Chlorocebus sabaeus; procedure, shortened: as §1
Vero [10] = test: tested for minimum inhibitory concentration required to reduce virus-induced cytopathicity by 50% on vero cell line infected with sindbis virus; conditions: Chlorocebus sabaeus; procedure, shortened: as §1
HeLa [11] = test: Tested for minimum inhibitory concentration required to reduce virus-induced cytopathicity by 50% on HeLa cell line infected with RSV virus; conditions: Homo sapiens; procedure, shortened: as §1
HEF [12] = test: tested for minimum inhibitory concentration required to cause a microscopically detectable alteration of normal cell morphology by 50% on HEF cell line; conditions: Homo sapiens
Procedure, shortened: (§5)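 Human embryonic skin-muscle fibroblasts (HEF) were used. The value is the minimum concentration that causes a microscopically detectable alteration of normal cell morphology. Values are averages of at least two separate experiments.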

Vero [13] = test: tested for minimum inhibitory concentration required to cause a microscopically detectable alteration of normal cell morphology by 50% on vero cell line; conditions: Chlorocebus sabaeus; procedure, shortened: as §3
HEF [14] = test: tested for minimum inhibitory concentration required to reduce virus-induced cytopathicity by 50% on HEF cell line infected with HSV-2 virus; conditions: Homo sapiens; procedure, shortened: as §2
CCRF-CEM [15] = test: tested for minimum inhibitory concentration required to reduce virus-induced cell viability by 50% on CEM cell line; conditions: Homo sapiens
MDCK [16] = test: Tested for minimum inhibitory concentration required to reduce virus-induced cytopathicity by 50% on MDCK cell line infected with influenza B virus; conditions: Canis lupus familiaris; procedure, shortened: as §1
HeLa [17] = test: tested for minimum inhibitory concentration required to cause a microscopically detectable alteration of normal cell morphology by 50% on HeLa cell line; conditions: Homo sapiens; procedure, shortened: as §3
CCRF-CEM [18] = test: tested for minimum inhibitory concentration required to reduce virus-induced cytopathicity by 50% was evaluated on CEM cell line infected with HIV-1 virus; conditions: Homo sapiens
HEF [19] = test: tested for minimum inhibitory concentration required to reduce virus-induced cytopathicity by 50% on HEF cell line infected with vaccinia virus; conditions: Homo sapiens; procedure, shortened: as §2
Vero [20] = test: tested for minimum inhibitory concentration required to reduce virus-induced cytopathicity by 50% on vero cell line infected with semliki forest virus; conditions: Chlorocebus sabaeus; procedure, shortened: as §1
Vero [21] = test: tested for minimum inhibitory concentration required to reduce virus-induced cytopathicity by 50% on vero cell line infected with Reo 1 virus; conditions: Chlorocebus sabaeus; procedure, shortened: as §1
CCRF-CEM [22] = test: tested for minimum inhibitory concentration required to reduce virus-induced cytopathicity by 50% on CEM cell line infected with HIV-2 virus; conditions: Homo sapiens
HEF [23] = test: Tested for minimum inhibitory concentration required to reduce virus-induced cytopathicity by 50% on HEF cell line infected with vesicular stomatitis virus; conditions: Homo sapiens; procedure, shortened: as §2
HeLa [24] = test: Tested for minimum inhibitory concentration required to reduce virus-induced cytopathicity by 50% on HeLa cell line infected with polio 1 virus; conditions: Homo sapiens; procedure, shortened: as §1
CCRF-CEM [25] = test: Tested for minimum inhibitory concentration required to reduce virus-induced cell viability by 50% on CEM cell line.; conditions: Homo sapiens
HEF [26] = test: Tested for minimum inhibitory concentration required to reduce virus-induced cytopathicity by 50% on HEF cell line infected with HSV-2 virus; conditions: Homo sapiens; procedure, shortened: as §2
HeLa [27] = test: Tested for minimum inhibitory concentration required to cause a microscopically detectable alteration of normal cell morphology by 50% on HeLa cell line; conditions: Homo sapiens; procedure, shortened: as §3
Vero [28] = test: Tested for minimum inhibitory concentration required to reduce virus-induced cytopathicity by 50% on vero cell line infected with Reo 1 virus; conditions: Chlorocebus sabaeus; procedure, shortened: as §1
MDCK [29] = test: Tested for minimum inhibitory concentration required to cause a microscopically detectable alteration of normal cell morphology by 50% on MDCK cell line; conditions: Canis lupus familiaris; procedure, shortened: as §3
CCRF-CEM [30] = test: Tested for minimum inhibitory concentration required to reduce virus-induced cytopathicity by 50% on CEM cell line infected with HIV-2 virus; conditions: Homo sapiens
HEF [31] = test: Tested for minimum inhibitory concentration required to reduce […] by 50% on HEF cell line; conditions: Homo sapiens; procedure, shortened: as §4
HEF [32] = test: Tested for minimum inhibitory concentration required to cause a microscopically detectable alteration of normal cell morphology by 50% on HEF cell line; conditions: Homo sapiens; procedure, shortened: as §5
Vero [33] = test: Tested for minimum inhibitory concentration required to reduce virus-induced cytopathicity by 50% on vero cell line infected with semliki forest virus; conditions: Chlorocebus sabaeus; procedure, shortened: as §1
CCRF-CEM [34] = test: Tested for minimum inhibitory concentration required to reduce virus-induced cytopathicity by 50% was evaluated on CEM cell line infected with HIV-1 virus; conditions: Homo sapiens
Vero [35] = test: Tested for minimum inhibitory concentration required to reduce virus-induced cytopathicity by 50% on vero cell line infected with sindbis virus; conditions: Chlorocebus sabaeus; procedure, shortened: as §1
Vero [36] = test: Tested for minimum inhibitory concentration required to reduce virus-induced cytopathicity by 50% on vero cell line infected with coxsackie B4 virus; conditions: Chlorocebus sabaeus; procedure, shortened: as §1
HEF [37] = test: Tested for minimum inhibitory concentration required to reduce virus-induced cytopathicity by 50% on HEF cell line infected with vaccinia virus; conditions: Homo sapiens; procedure, shortened: as §2
Vero [38] = test: Tested for minimum inhibitory concentration required to cause a microscopically detectable alteration of normal cell morphology by 50% on vero cell line; conditions: Chlorocebus sabaeus; procedure, shortened: as §3

C1CN(CC2CC2)C2(C1)C1CC3CC(C1)CC2C3 (centres undefined)
MIC50 (HeLa [1]): > 400 µg/mL
MIC50 (HEF [2]): 300 µg/mL (≈ 1220 µM)
MIC50 (Vero [3]): > 400 µg/mL
MIC50 (MDCK [4]): 100 µg/mL (≈ 407 µM)
MIC50 (HEF [5]): 150 µg/mL (≈ 611 µM)
MIC50 (HEF [6]): ≥ 400 µg/mL
MIC50 (HEF [7]): > 200 µg/mL
MIC50 (MDCK [8]): ≥ 40 µg/mL
MIC50 (Vero [9]): > 400 µg/mL
MIC50 (Vero [10]): > 400 µg/mL
MIC50 (HeLa [11]): ≥ 150 µg/mL
MIC50 (HEF [12]): > 400 µg/mL
MIC50 (Vero [13]): > 400 µg/mL
MIC50 (HEF [14]): > 400 µg/mL
MIC50 (CCRF-CEM [15]): > 200 µg/mL
MIC50 (MDCK [16]): > 100 µg/mL
MIC50 (HeLa [17]): > 400 µg/mL
MIC50 (CCRF-CEM [18]): > 200 µg/mL
MIC50 (HEF [19]): 100 µg/mL (≈ 407 µM)
MIC50 (Vero [20]): > 400 µg/mL
MIC50 (Vero [21]): > 400 µg/mL
MIC50 (CCRF-CEM [22]): > 200 µg/mL

O=C(Nc1ccc(Cl)cc1)N1CCCC12C1CC3CC(C1)CC2C3 (centres undefined)
MIC50 (HEF [23]): > 20 µg/mL
MIC50 (HeLa [24]): > 70 µg/mL
MIC50 (HEF [2]): > 20 µg/mL
MIC50 (Vero [3]): > 70 µg/mL
MIC50 (HEF [6]): > 20 µg/mL
MIC50 (CCRF-CEM [25]): 3.4 µg/mL (≈ 9.86 µM)
MIC50 (MDCK [8]): 2.4 µg/mL (≈ 6.96 µM)
MIC50 (HEF [26]): > 20 µg/mL
MIC50 (HeLa [27]): 100 µg/mL (≈ 290 µM)
MIC50 (HeLa [11]): > 20 µg/mL
MIC50 (Vero [28]): > 70 µg/mL
MIC50 (MDCK [29]): 20 µg/mL (≈ 58 µM)
MIC50 (CCRF-CEM [30]): > 1.6 µg/mL
MIC50 (MDCK [16]): > 20 µg/mL
MIC50 (HEF [31]): 150 µg/mL (≈ 435 µM)
MIC50 (HEF [32]): 40 µg/mL (≈ 116 µM)
MIC50 (Vero [33]): > 70 µg/mL
MIC50 (CCRF-CEM [34]): > 1.6 µg/mL
MIC50 (Vero [35]): > 70 µg/mL
MIC50 (Vero [36]): > 70 µg/mL
MIC50 (HEF [37]): > 20 µg/mL
MIC50 (Vero [38]): 100 µg/mL (≈ 290 µM)
